{
  "source": "paper PMC3046310",
  "about": "(Bioconjugate chemistry, 2010)",
  "key": {"MC1R [1]": {"target": "T1, MC1R (Mus musculus, UniProt Q01727)", "T1 sequence (Q01727 whole entry)": "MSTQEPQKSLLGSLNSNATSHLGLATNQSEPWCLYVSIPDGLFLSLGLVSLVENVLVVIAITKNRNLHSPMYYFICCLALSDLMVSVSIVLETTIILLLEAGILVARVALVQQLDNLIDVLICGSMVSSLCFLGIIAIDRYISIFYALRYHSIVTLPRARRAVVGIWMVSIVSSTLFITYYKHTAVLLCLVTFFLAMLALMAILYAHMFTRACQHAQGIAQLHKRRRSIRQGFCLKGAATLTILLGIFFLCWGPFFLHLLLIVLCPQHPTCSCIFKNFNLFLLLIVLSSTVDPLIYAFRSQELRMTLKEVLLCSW", "experiment": "In vitro cell binding assay", "design": "species or system murine", "settings": "B16F10 cells", "outline": "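B16F10 cells were grown in high-glucose DMEM with 10% FBS and penicillin/streptomycin at 37 °C and 5% CO2. Cells (0.5 × 10^6) were resuspended in DMEM with 25 mM HEPES, 0.2% BSA and 0.3 mM 1,10-phenanthroline. They were incubated for 90 min at 37 °C with test compound (10^−12–10^−6 M) and ~40,000 cpm 125I-(Tyr2)-NDP. Cells were washed three times with ice-cold PBS and counted. IC50 was taken as the competitor concentration giving 50% inhibition of radioligand binding.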"}, "A375M human melanoma": {"test_system": "A375M human melanoma", "experiment": "Biodistribution in Foxn1 nude mice bearing A375M tumors", "format": "in vivo"}, "B16F10 tumors": {"test_system": "B16F10 tumors", "experiment": "Small-animal PET imaging of mice bearing B16F10 tumors", "format": "in vivo, murine", "settings": "for PET tumor delineation / image quality: B16F10 tumors, 1 and 2 h p.i.", "outline": "(§1)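 Mice bearing B16F10 or A375M tumors received 110–130 μCi (4.07–4.81 MBq) 18F tracer via the tail vein. At 1 and 2 h p.i., mice under 2% isoflurane were placed prone for 5-min static small-animal PET scans, reconstructed by 2D OSEM without attenuation correction. ROIs drawn on decay-corrected coronal images were converted to %ID/g using a calibration constant, assuming 1 g/mL tissue density.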"}, "B16F10 murine melanoma": {"test_system": "B16F10 murine melanoma", "experiment": "Biodistribution in C57BL/6 mice bearing B16F10 tumors", "format": "in vivo", "outline": "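Male C57BL/6 mice, 5–6 weeks old, were given 1 × 10^6 B16F10 cells in the right flank. At tumor diameter ~8 mm, 110–130 μCi (4.07–4.81 MBq) 18F tracer in PBS (0.01 M, pH 7.4) was injected i.v. into the tail vein. Mice (n=3) were killed by CO2 at 1, 2 and 4 h p.i. Tumor, blood and organs were weighed and γ-counted, giving %ID/g. Groups were compared by unpaired Student's t-test.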"}, "A375M melanoma": {"test_system": "A375M melanoma", "experiment": "Small-animal PET imaging of mice bearing A375M tumors", "format": "in vivo, human", "outline": "as §1"}, "MC1R [2]": {"target": "T1, MC1R", "settings": "previous studies; ref [19]; cited from earlier work"}, "[3]": {"settings": "Foxn1 nude mice, A375M, 2 h p.i., i.v. 110-130 μCi, mean ± SD, n = 3"}, "[4]": {"settings": "C57BL/6 mice, B16F10, 2 h p.i., i.v. 110-130 μCi, mean ± SD, n = 3"}},
  "note": "Entries after “also recorded” stand apart in the source; their conditions may differ.",
  "data": [
    {"molecule": "CC(=O)N[C@H](CCCCNC(=O)C(C)F)C(=O)N[C@@H](CS)C(=O)N[C@@H](CS)C(=O)N[C@@H](CCC(=O)O)C(=O)N[C@@H](Cc1c[nH]cn1)C(=O)N[C@H](Cc1ccccc1)C(=O)N[C@@H](CCCNC(=N)N)C(=O)N[C@@H](Cc1c[nH]c2ccccc12)C(=O)N[C@@H](CS)C(=O)N[C@@H](CCCNC(=N)N)C(=O)N1CCC[C@H]1C(=O)N[C@H](C(N)=O)C(C)C", "note": "(some centres unmarked) [^19F-FP-RMSH-2]", "values": [
      {"measurement": "receptor binding affinity", "setting": "MC1R [1]", "value": "within low nM range"}
    ]},
    {"molecule": "CC(=O)N[C@H](CCCCNC(=O)C(C)F)C(=O)N[C@@H](CS)C(=O)N[C@@H](CS)C(=O)N[C@@H](CCC(=O)O)C(=O)N[C@@H](Cc1c[nH]cn1)C(=O)N[C@H](Cc1ccccc1)C(=O)N[C@@H](CCCNC(=N)N)C(=O)N[C@@H](Cc1c[nH]c2ccccc12)C(=O)N[C@@H](CS)C(=O)N[C@@H](CCCNC(=N)N)C(=O)N1CCC[C@H]1C(=O)N[C@H](C(N)=O)C(C)C", "note": "(some centres unmarked) [^18F-FP-RMSH-2]", "values": [
      {"measurement": "liver and lung uptake compared with ^18F-FB-RMSH-2, A375M", "setting": "A375M human melanoma; \"in both models\" (P < 0.05), A375M model", "value": "lower"},
      {"measurement": "liver and kidney uptake compared with ^18F-FP-RMSH-1, A375M", "setting": "A375M human melanoma; A375M model, P < 0.05", "value": "higher uptake in liver and kidney"},
      {"measurement": "Blood uptake", "setting": "A375M human melanoma; [3]", "value": "0.20 ± 0.09", "unit": "%ID/g"},
      {"measurement": "Bone uptake", "setting": "A375M human melanoma; [3]", "value": "0.25 ± 0.12", "unit": "%ID/g"},
      {"measurement": "Brain uptake", "setting": "A375M human melanoma; [3]", "value": "0.04 ± 0.01", "unit": "%ID/g"},
      {"measurement": "Heart uptake", "setting": "A375M human melanoma; [3]", "value": "0.18 ± 0.07", "unit": "%ID/g"},
      {"measurement": "Intestine uptake", "setting": "A375M human melanoma; [3]", "value": "0.17 ± 0.00", "unit": "%ID/g"},
      {"measurement": "Liver uptake", "setting": "A375M human melanoma; [3]", "value": "1.66 ± 0.08", "unit": "%ID/g"},
      {"measurement": "Lung uptake", "setting": "A375M human melanoma; [3]", "value": "0.47 ± 0.21", "unit": "%ID/g"},
      {"measurement": "Muscle uptake", "setting": "A375M human melanoma; [3]", "value": "0.10 ± 0.02", "unit": "%ID/g"},
      {"measurement": "Pancreas uptake", "setting": "A375M human melanoma; [3]", "value": "0.09 ± 0.01", "unit": "%ID/g"},
      {"measurement": "Spleen uptake", "setting": "A375M human melanoma; [3]", "value": "0.27 ± 0.03", "unit": "%ID/g"},
      {"measurement": "Stomach uptake", "setting": "A375M human melanoma; [3]", "value": "0.52 ± 0.50", "unit": "%ID/g"},
      {"measurement": "Tumor / Blood uptake ratio", "setting": "A375M human melanoma; [3]", "value": "2.90 ± 0.04"},
      {"measurement": "Tumor / Muscle uptake ratio", "setting": "A375M human melanoma; [3]", "value": "6.40 ± 2.66"},
      {"measurement": "PET tumor uptake compared with ^18F-FP-RMSH-1", "setting": "B16F10 tumors; B16F10, 1 and 2 h, ROI quantification, P < 0.01", "value": "much lower tumor uptake"},
      {"measurement": "PET liver and kidney uptake", "setting": "B16F10 tumors; B16F10, 1 and 2 h p.i.", "value": "moderate to high uptake in liver and kidney"},
      {"measurement": "PET kidney uptake compared with ^18F-FP-RMSH-1", "setting": "B16F10 tumors; B16F10, 1 and 2 h p.i., ROI quantification, n = 3, P < 0.01", "value": "much higher uptake in kidney"},
      {"measurement": "PET tumor delineation / image quality", "setting": "B16F10 tumors", "value": "much less prominent tumor uptake"},
      {"measurement": "liver and lung uptake compared with ^18F-FB-RMSH-2, B16F10", "setting": "B16F10 murine melanoma; \"in both models\" (P < 0.05), B16F10 model", "value": "lower"},
      {"measurement": "Blood uptake", "setting": "B16F10 murine melanoma; [4]", "value": "0.31 ± 0.11", "unit": "%ID/g"},
      {"measurement": "Bone uptake", "setting": "B16F10 murine melanoma; [4]", "value": "0.52 ± 0.08", "unit": "%ID/g"},
      {"measurement": "Brain uptake", "setting": "B16F10 murine melanoma; [4]", "value": "0.04 ± 0.01", "unit": "%ID/g"},
      {"measurement": "Heart uptake", "setting": "B16F10 murine melanoma; [4]", "value": "0.21 ± 0.06", "unit": "%ID/g"},
      {"measurement": "Intestine uptake", "setting": "B16F10 murine melanoma; [4]", "value": "0.91 ± 0.33", "unit": "%ID/g"},
      {"measurement": "Lung uptake", "setting": "B16F10 murine melanoma; [4]", "value": "0.64 ± 0.15", "unit": "%ID/g"},
      {"measurement": "Muscle uptake", "setting": "B16F10 murine melanoma; [4]", "value": "0.20 ± 0.05", "unit": "%ID/g"},
      {"measurement": "Pancreas uptake", "setting": "B16F10 murine melanoma; [4]", "value": "0.10 ± 0.03", "unit": "%ID/g"},
      {"measurement": "Spleen uptake", "setting": "B16F10 murine melanoma; [4]", "value": "0.53 ± 0.03", "unit": "%ID/g"},
      {"measurement": "Stomach uptake", "setting": "B16F10 murine melanoma; [4]", "value": "0.42 ± 0.14", "unit": "%ID/g"},
      {"measurement": "Tumor / Blood uptake ratio", "setting": "B16F10 murine melanoma; [4]", "value": "2.74 ± 0.80"},
      {"measurement": "Tumor / Muscle uptake ratio", "setting": "B16F10 murine melanoma; [4]", "value": "3.98 ± 1.09"},
      {"measurement": "liver uptake compared with ^18F-FP-RMSH-1", "setting": "B16F10 murine melanoma; biodistribution, 2 h", "value": "higher uptake in liver"}
    ]},
    {"molecule": "CC(=O)N[C@H](CCCCNC(=O)C(C)F)C(=O)N[C@@H](CS)C(=O)N[C@@H](CS)C(=O)N[C@@H](CCC(=O)O)C(=O)N[C@@H](Cc1c[nH]cn1)C(=O)N[C@H](Cc1ccccc1)C(=O)N[C@@H](CCCNC(=N)N)C(=O)N[C@@H](Cc1c[nH]c2ccccc12)C(=O)N[C@@H](CS)C(=O)N[C@@H](CCCNC(=N)N)C(=O)N1CCC[C@H]1C(=O)N[C@H](C(N)=O)C(C)C", "note": "(some centres unmarked) [^18F-FP-RMSH-1]", "values": [
      {"measurement": "PET tumor uptake and tumor-to-background ratio, A375M", "setting": "A375M melanoma; 1 and 2 h, compared with B16F10 tumor bearing mice", "value": "much lower tumor uptake and poor tumor-to-background ratio"},
      {"measurement": "PET kidney activity accumulation, A375M", "setting": "A375M melanoma; 1 and 2 h p.i.", "value": "high activity accumulation in kidneys"},
      {"measurement": "PET visibility of A375M tumor", "setting": "A375M melanoma; 1 and 2 h p.i.", "value": "barely discernable; also recorded: barely noticeable"},
      {"measurement": "A375M tumor uptake compared with B16F10 tumors", "setting": "A375M human melanoma; 2 h p.i., P < 0.01", "value": "significantly lower than in B16F10 tumors"},
      {"measurement": "Heart uptake", "setting": "A375M human melanoma; [3]", "value": "0.41 ± 0.19", "unit": "%ID/g"},
      {"measurement": "Intestine uptake", "setting": "A375M human melanoma; [3]", "value": "0.40 ± 0.19", "unit": "%ID/g"},
      {"measurement": "Liver uptake", "setting": "A375M human melanoma; [3]", "value": "0.69 ± 0.21", "unit": "%ID/g"},
      {"measurement": "Pancreas uptake", "setting": "A375M human melanoma; [3]", "value": "0.78 ± 0.49", "unit": "%ID/g"},
      {"measurement": "PET liver and kidney uptake", "setting": "B16F10 tumors; B16F10, 1 and 2 h p.i.", "value": "moderate to high uptake in liver and kidney"},
      {"measurement": "PET tumor delineation / image quality", "setting": "B16F10 tumors", "value": "Improved quality of PET images; also recorded: clearly delineated over the background at 1 and 2 h p.i"},
      {"measurement": "Muscle uptake", "setting": "B16F10 murine melanoma; B16F10 model", "value": "low uptake in muscle"},
      {"measurement": "blood clearance", "setting": "B16F10 murine melanoma; B16F10 model", "value": "rapid blood clearance"},
      {"measurement": "lung and liver uptake compared with ^18F-FB-RMSH-1", "setting": "B16F10 murine melanoma; B16F10 model", "value": "much lower uptake in lung and liver"},
      {"measurement": "tumor-to-blood and tumor-to-muscle ratios compared with ^18F-FB-RMSH-1", "setting": "B16F10 murine melanoma; B16F10 model", "value": "Much higher tumor-to-blood and tumor-to-muscle ratios"},
      {"measurement": "kidney uptake compared with ^18F-FB-RMSH-1", "setting": "B16F10 murine melanoma; B16F10 tumor bearing mice, P < 0.05", "value": "lower kidney uptake"},
      {"measurement": "Tumor / Muscle uptake ratio", "setting": "B16F10 murine melanoma; [4]", "value": "9.36 ± 3.98"}
    ]},
    {"molecule": "CC(=O)N[C@H](CCCCNC(=O)C(C)F)C(=O)N[C@@H](CS)C(=O)N[C@@H](CS)C(=O)N[C@@H](CCC(=O)O)C(=O)N[C@@H](Cc1c[nH]cn1)C(=O)N[C@H](Cc1ccccc1)C(=O)N[C@@H](CCCNC(=N)N)C(=O)N[C@@H](Cc1c[nH]c2ccccc12)C(=O)N[C@@H](CS)C(=O)N[C@@H](CCCNC(=N)N)C(=O)N1CCC[C@H]1C(=O)N[C@H](C(N)=O)C(C)C", "note": "(some centres unmarked) [^19F-FP-RMSH-1]", "values": [
      {"measurement": "receptor binding affinity", "setting": "MC1R [1]", "value": "within low nM range"}
    ]},
    {"molecule": "Ac-d,Lys-ReCCMSH(Arg^11) (sidechain bridge or staple) [RMSH-1]", "values": [
      {"measurement": "MC1R binding affinity of unconjugated RMSH isomers", "setting": "MC1R [2]", "value": "high MC1R binding affinity in nanomolar (nM) range"}
    ]},
    {"molecule": "Ac-d,Lys-ReCCMSH(Arg^11) (sidechain bridge or staple) [RMSH-2]", "values": [
      {"measurement": "MC1R binding affinity of unconjugated RMSH isomers", "setting": "MC1R [2]", "value": "high MC1R binding affinity in nanomolar (nM) range"}
    ]}
  ]
}
